Assay results: ChEMBL document CHEMBL3745692, “Novel iodoacetamido benzoheterocyclic derivatives with potent antileukemic activity are inhibitors of STAT5 phosphorylation” (Eur J Med Chem, 2016)

Columns and labels:
[1] = system: K562; assay: Induction of apoptosis in human K562 cells after 48 hrs by annexinV and propidium iodide staining based flow cytometry; assay type: functional, cell-based; conditions: K562, 48 h
In short: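 After 48 h drug exposure, 1×10^6 cells were washed in PBS and spun at 200×g for 5 min. They were stained with FITC-annexin V plus propidium iodide for 15 min at 20 °C and annexin V-positive cells counted by flow cytometry. Apoptosis was also scored morphologically with acridine orange/ethidium bromide, counting at least 300 cells. AC50 is the concentration inducing apoptosis in 50% of cells; mean ± SE from two to three experiments.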

[2] = system: K562; assay: Antiproliferative activity against human K562 cells after 48 hrs by trypan blue dye exclusion assay; assay type: functional, cell-based; conditions: K562, 48 h
[3] = system: K562; assay: Cell cycle arrest in human K562 cells assessed as accumulation at G1 phase at 2 uM for 24 hrs by propidium iodide staining based flow cytometry (reference value: 39.27%); assay type: functional
In short: (§1)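 K562 cells were exposed to compound for 24 h. They were then washed in ice-cold PBS and resuspended at 1×10^6/mL in a hypotonic solution of propidium iodide 50 µg/mL in 0.1% sodium citrate with 0.03% NP-40. After 30 min, DNA content was read by flow cytometry as single-parameter histograms and cell cycle phase distribution (%) was modelled.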

[4] = system: K562; assay: Cell cycle arrest in human K562 cells assessed as accumulation at S-phase at 2 uM for 24 hrs by propidium iodide staining based flow cytometry (reference value: 47.84%); assay type: functional; in short: as §1
[5] = system: K562; assay: Cell cycle arrest in human K562 cells assessed as accumulation at G2M-phase at 2 uM for 24 hrs by propidium iodide staining based flow cytometry (reference value: 12.89%); assay type: functional; in short: as §1
[6] = molecular target: T1, Signal transducer and activator of transcription 5A (Homo sapiens) (UniProt P42229); assay: Inhibition of STAT5 phosphorylation in human K562 cells at 2 uM after 24 hrs by flow cytometry (reference value: 315.56); assay type: cell-based
T1 sequence (whole entry): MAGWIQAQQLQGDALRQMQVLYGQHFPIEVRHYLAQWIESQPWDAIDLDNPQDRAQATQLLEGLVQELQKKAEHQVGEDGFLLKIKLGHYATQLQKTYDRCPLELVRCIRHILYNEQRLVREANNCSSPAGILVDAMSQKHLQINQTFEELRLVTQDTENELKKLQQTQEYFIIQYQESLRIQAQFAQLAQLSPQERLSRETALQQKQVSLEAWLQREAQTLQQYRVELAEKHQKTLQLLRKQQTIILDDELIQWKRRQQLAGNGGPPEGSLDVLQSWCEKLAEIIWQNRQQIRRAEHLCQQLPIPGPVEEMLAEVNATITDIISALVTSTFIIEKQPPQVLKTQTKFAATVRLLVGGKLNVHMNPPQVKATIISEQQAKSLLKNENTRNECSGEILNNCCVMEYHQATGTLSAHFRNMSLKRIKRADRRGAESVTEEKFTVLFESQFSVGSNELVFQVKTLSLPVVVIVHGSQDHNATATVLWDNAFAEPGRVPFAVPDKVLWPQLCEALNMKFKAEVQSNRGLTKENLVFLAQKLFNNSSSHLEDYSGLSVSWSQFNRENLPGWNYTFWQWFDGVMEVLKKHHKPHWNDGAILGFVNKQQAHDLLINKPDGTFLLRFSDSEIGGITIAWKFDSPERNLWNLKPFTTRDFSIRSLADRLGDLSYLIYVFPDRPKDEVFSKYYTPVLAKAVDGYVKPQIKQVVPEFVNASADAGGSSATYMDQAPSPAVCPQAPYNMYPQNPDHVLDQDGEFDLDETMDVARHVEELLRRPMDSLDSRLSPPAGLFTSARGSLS
In short: (§2)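 After 24 h exposure, about 1×10^6 K562 cells were PBS-washed and fixed/permeabilised for 20 min at 4 °C. They were then stained for 30 min at 4 °C with PE-conjugated anti-pSTAT5 monoclonal antibody, with an isotype antibody as control. Median fluorescence was read by flow cytometry and compared with untreated cells stained for pSTAT5.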

[7] = molecular target: T1, Signal transducer and activator of transcription 5A (Homo sapiens); assay: Inhibition of STAT5 phosphorylation in human K562 cells at 3 uM after 24 hrs by flow cytometry (reference value: 315.56); assay type: cell-based; in short: as §2
[8] = system: K562; assay: Cell cycle arrest in human K562 cells assessed as accumulation at G2M-phase at 3 uM for 24 hrs by propidium iodide staining based flow cytometry (reference value: 12.89%); assay type: functional
In short: (§3)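 K562 cells in RPMI 1640 with 10% FCS, penicillin/streptomycin and L-glutamine, 5% CO2, 37 °C; exposed 24 h. Cells washed in ice-cold PBS, resuspended at 1×10^6/mL in hypotonic solution of propidium iodide 50 µg/mL in 0.1% sodium citrate plus 0.03% nonidet P-40 for 30 min. DNA content read as single-parameter flow cytometry histograms; phase distribution modelled.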

[9] = system: K562; assay: Cell cycle arrest in human K562 cells assessed as accumulation at S-phase at 3 uM for 24 hrs by propidium iodide staining based flow cytometry (reference value: 47.84%); assay type: functional; in short: as §3
[10] = molecular target: Tubulin (Bos taurus, UniProt Q6B856+Q862L2+Q862F3); assay: Inhibition of bovine brain tubulin polymerization by spectrophotometry
In short: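 Bovine brain tubulin (10 µM) was pre-incubated with varying compound concentrations in glutamate buffer at 30 °C, then cooled to 0 °C. GTP was added ([…] final) and the mixture warmed to 30 °C. Assembly was followed by turbidity at 350 nm.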

[11] = system: K562; assay: Cell cycle arrest in human K562 cells assessed as accumulation at G1 phase at 3 uM for 24 hrs by propidium iodide staining based flow cytometry (reference value: 39.27%); assay type: functional; in short: as §3
[12] = system: K562; assay: Cell cycle arrest in human K562 cells assessed as accumulation at G1 phase at 1 uM for 24 hrs by propidium iodide staining based flow cytometry (reference value: 39.27%); assay type: functional; in short: as §1
[13] = molecular target: T1, Signal transducer and activator of transcription 5A (Homo sapiens); assay: Inhibition of STAT5 phosphorylation in human K562 cells at 1 uM after 24 hrs by flow cytometry (reference value: 315.56); assay type: cell-based; in short: as §2
[14] = system: K562; assay: Cell cycle arrest in human K562 cells assessed as accumulation at G2M-phase at 1 uM for 24 hrs by propidium iodide staining based flow cytometry (reference value: 12.89%); assay type: functional; in short: as §1
[15] = species: Bos taurus; assay: Inhibition of [3H]colchicine binding to bovine tubulin at 5 uM by DEAE-cellulose filter method
In short: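 Reaction mixtures contained 1 µM tubulin, 5 µM [3H]colchicine and 5 µM test compound. Result is given as % inhibition of colchicine binding ± SD.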

[16] = system: K562; assay: Cell cycle arrest in human K562 cells assessed as accumulation at S-phase at 1 uM for 24 hrs by propidium iodide staining based flow cytometry (reference value: 47.84%); assay type: functional; in short: as §1
[17] = molecular target: T1, Signal transducer and activator of transcription 5A (Homo sapiens); assay: Inhibition of STAT5 phosphorylation in human K562 cells at 2 uM after 24 hrs by flow cytometry relative to control; assay type: cell-based
In short: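 K562 cells were exposed for 24 h. About 1×10^6 cells were fixed and permeabilized for 20 min at 4 °C, then stained for 30 min at 4 °C with PE-conjugated anti-pSTAT5 monoclonal antibody; an isotype IgG1 antibody served as the background control. Median fluorescence was read by flow cytometry and compared with untreated cells stained for pSTAT5.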

[18] = system: K562; assay: Cell cycle arrest in human K562 cells assessed as accumulation at S-phase at 5 uM for 24 hrs by propidium iodide staining based flow cytometry (reference value: 47.84%); assay type: functional; in short: as §1
[19] = system: K562; assay: Cell cycle arrest in human K562 cells assessed as accumulation at G2M-phase at 5 uM for 24 hrs by propidium iodide staining based flow cytometry (reference value: 12.89%); assay type: functional; in short: as §1
[20] = system: K562; assay: Cell cycle arrest in human K562 cells assessed as accumulation at G1 phase at 5 uM for 24 hrs by propidium iodide staining based flow cytometry (reference value: 39.27%); assay type: functional; in short: as §1
[21] = molecular target: T1, Signal transducer and activator of transcription 5A (Homo sapiens); assay: Inhibition of STAT5 phosphorylation in human K562 cells at 5 uM after 24 hrs by flow cytometry (reference value: 315.56); assay type: cell-based; in short: as §2

## Cc1ccc(NC(=O)c2ccc(CN3CCN(C)CC3)cc2)cc1Nc1nccc(-c2cccnc2)n1 [IMATINIB]
[1]
  AC50: 680 nM

## COc1ccc2oc(C(=O)c3cc(OC)c(OC)c(OC)c3)c(NC(=O)CI)c2c1
[1]
  AC50: 7800 nM
[2]
  IC50: 3200 nM

## COc1cc(C(=O)c2cc3cc(NC(=O)CI)cc(OC)c3s2)cc(OC)c1OC
[3]
  Activity: 19.94%
[1]
  AC50: 3700 nM
[4]
  Activity: 33.7%
[2]
  IC50: 780 nM
[5]
  Activity: 45.36%
[6]
  Flu intensity: 201

## COc1cc(C(=O)c2cc3cc(NC(=O)CI)ccc3s2)cc(OC)c1OC
[3]
  Activity: 32.96%
[1]
  AC50: 4200 nM
[4]
  Activity: 54.92%
[2]
  IC50: 800 nM
[5]
  Activity: 12.12%
[6]
  Flu intensity: 279

## COc1cc(C(=O)c2oc3ccccc3c2NC(=O)CI)cc(OC)c1OC
[1]
  AC50: 6500 nM
[7]
  Flu intensity: 98.3
[8]
  Activity: 3.65%
[2]
  IC50: 900 nM
[9]
  Activity: 20.98%
[10]
  IC50: > 20000 nM
[11]
  Activity: 75.37%

## COc1cc(C(=O)c2sc3c(C)cccc3c2NC(=O)CI)cc(OC)c1OC
[12]
  Activity: 79.88%
[13]
  Flu intensity: 45.2
[14]
  Activity: 2.99%
[15]
  inhibition: 65%
[1]
  AC50: 2800 nM
[16]
  Activity: 17.13%
[2]
  IC50: 400 nM
[10]
  IC50: 1100 nM

## COc1ccc2c(NC(=O)CI)c(C(=O)c3cc(OC)c(OC)c(OC)c3)oc2c1
[15]
  inhibition: 54%
[1]
  AC50: 450 nM
[2]
  IC50: 120 nM
[10]
  IC50: 1800 nM

## COc1cc(C(=O)c2cc3cccc(NC(=O)CI)c3o2)cc(OC)c1OC
[1]
  AC50: > 50000 nM
[2]
  IC50: > 50000 nM

## COc1cc(C(=O)c2oc3c(OC)cccc3c2NC(=O)CI)cc(OC)c1OC
[1]
  AC50: 24000 nM
[2]
  IC50: 14000 nM

## COc1cc(C(=O)c2sc3cc(C)ccc3c2NC(=O)CI)cc(OC)c1OC
[1]
  AC50: 4700 nM
[7]
  Flu intensity: 200
[8]
  Activity: 30.87%
[2]
  IC50: 1000 nM
[9]
  Activity: 27.66%
[11]
  Activity: 41.47%

## COc1cc(C(=O)c2cc3cc(NC(=O)CI)ccc3o2)cc(OC)c1OC
[3]
  Activity: 39.48%
[1]
  AC50: 2900 nM
[4]
  Activity: 53.52%
[17]
  inhibition: 19%
[2]
  IC50: 600 nM
[5]
  Activity: 7%
[6]
  Flu intensity: 255

## O=C(CI)Nc1c(C(=O)c2ccccc2)oc2ccccc12
[1]
  AC50: 5900 nM
[18]
  Activity: 20.28%
[19]
  Activity: 11.4%
[20]
  Activity: 68.32%
[2]
  IC50: 1000 nM
[10]
  IC50: > 20000 nM
[21]
  Flu intensity: 103
